The subject of test [1] is MCF-7. The test can be described thus: antiproliferative assay, MCF-7. It counts as cell-based. The settings on record: Homo sapiens, MCF7, read-out: IC50 MCF-7. An outline of the steps:
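Run as an antiproliferative screen on human cancer lines alongside the normal mammary epithelial line MCF-10, with a positive control included. The highest test concentration was 33.3 μM.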

Test [2] has as its system MCF-10. Briefly: antiproliferative assay, normal mammary epithelial cell line MCF-10. It counts as cell-based. Conditions: Homo sapiens, MCF10, read-out: IC50 MCF-10. An outline of the steps: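 Human cancer and normal mammary epithelial lines were tested in an antiproliferative assay. Shikonin served as the positive control. The highest test concentration was 33.3 μM.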

Some results are limits rather than exact numbers.

Usually IC50 stands for the point on the concentration scale where inhibition reaches its midpoint. For the compound `COc1cccc2c1C(=O)c1c(O)c3c(c(O)c1C2=O)C[C@@](O)(C(=O)CO)C[C@@H]3O[C@H]1C[C@H](N)[C@H](O)[C@H](C)O1` [Doxorubicin, reference compound], the IC50 in test [1] is 1.17 µM.
Regarding `O=C1C2=C(C(=O)c3ccccc31)C(O)C1=C(O)CC(c3ccccc3)C1=C2O` (stereo not drawn) [Compound 4a], the IC50 in test [1] and in test [2] was more than 33.3 µM in each case.

Values taken from article PMC5474392 (Bioorganic & medicinal chemistry letters, 2016).
